Reference: PubChem BioAssay
Calls of active or inactive are those of the source.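 Rule for the calls: active = current rise at least 3 SD above the untreated control mean in each of two repeat wells; inactive = the rest.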

These compounds were tested against Potassium voltage-gated channel subfamily KQT member 1 (Homo sapiens) (UniProt P51787) (assay: KCNQ1 channel current potentiators, confirmation, orthogonal assay for KCNQ1 potentiator project, IonWorks patch clamp, KCNQ1-CHO cells (AID 493184;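 for current potentiation: percent change of the same well's current before compound addition so 0% = no change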)). Details: automated patch clamp current, at 10 µM; hits give high values.
Potassium voltage-gated channel subfamily KQT member 1 (Homo sapiens), sequence (P51787 whole entry, looked up): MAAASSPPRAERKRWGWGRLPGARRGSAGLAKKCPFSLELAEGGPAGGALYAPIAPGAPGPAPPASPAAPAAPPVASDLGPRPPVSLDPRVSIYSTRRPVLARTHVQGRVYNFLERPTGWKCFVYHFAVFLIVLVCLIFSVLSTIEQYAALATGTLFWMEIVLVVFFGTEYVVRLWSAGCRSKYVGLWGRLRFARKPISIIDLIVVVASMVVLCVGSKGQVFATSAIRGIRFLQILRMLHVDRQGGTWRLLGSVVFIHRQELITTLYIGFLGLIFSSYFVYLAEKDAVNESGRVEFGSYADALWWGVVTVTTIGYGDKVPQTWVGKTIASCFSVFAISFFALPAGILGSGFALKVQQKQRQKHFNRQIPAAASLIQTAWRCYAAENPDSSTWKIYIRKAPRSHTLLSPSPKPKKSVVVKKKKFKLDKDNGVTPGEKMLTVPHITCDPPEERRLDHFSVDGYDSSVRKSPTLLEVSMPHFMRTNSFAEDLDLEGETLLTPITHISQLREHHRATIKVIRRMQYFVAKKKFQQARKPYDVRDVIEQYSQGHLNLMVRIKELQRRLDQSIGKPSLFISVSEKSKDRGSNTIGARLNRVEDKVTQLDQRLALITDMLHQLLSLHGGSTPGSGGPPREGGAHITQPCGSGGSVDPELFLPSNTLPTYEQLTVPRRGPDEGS
Outline: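 Material: KCNQ1-expressing CHO cells; doses: 10 µM final, single point; probe or stimulus: voltage step from -90 mV holding to +40 mV, 2,000 ms; signal: automated voltage clamp, amphotericin B perforated patch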

Compound	outcome	current potentiation
S=c1[nH]nc(-c2ccco2)n1/N=C/c1ccc(Cl)cc1Cl	inactive	–
Cc1ccnc(NC(=O)CNC(=O)c2ccc3c(c2)OCO3)c1	inactive	–
O=C(Nc1nnc(-c2ccc3c(c2)CCCC3)o1)c1c(F)cccc1F	–	20.7% (active)
Cc1ccc(-n2cnnn2)c2cccnc12	inactive	–
Cc1ccc2nc3c(cc(C(=O)NCC4CCCO4)c(=N)n3C3CCCC3)c(=O)n2c1 (stereo not drawn)	inactive	–
O=C1c2ccccc2NC(c2ccccc2O)N1O (stereo not drawn)	inactive	–
Cc1cc(SCNC(=O)c2ccccc2)ncn1	inactive	–
Cc1ccc(O)c(C(=O)CC(=O)c2cccc(F)c2)c1	inactive	–
Cc1cccn2c(=O)nc(SCC(=O)N3N=C(c4cccs4)CC3c3ccc(F)cc3)nc12 (stereo not drawn)	inactive	–
CC(C)[N+]1(C)[C@@H]2CC[C@H]1CC(OC(=O)C(CO)c1ccccc1)C2 (stereo partly drawn)	inactive	–
COc1ccc(CN(C)C(=O)c2ccc3ccccc3n2)cc1F	inactive	–
Cc1cc(NC(=O)CSc2cn(CCNC(=O)c3ccc(F)cc3)c3ccccc23)no1	inactive	–
O=C(NCC1CCCO1)c1ccc2c(c1)S(=O)(=O)c1ccccc1C2=O (stereo not drawn)	inactive	–
O=C(Nc1nc(=O)c2ccccc2s1)c1ccc(F)cc1	inactive	–
CC(/C=N/n1c(-c2ccc(C)cc2)n[nH]c1=S)=C\c1ccco1	inactive	–
CCOC(=O)c1c(NC(=O)C(C)N2CCN(C(=O)c3ccco3)CC2)sc2c1CCCC2 (stereo not drawn)	inactive	–
O=C(Cn1ncc2c(=O)oc3ccccc3c21)N1CCN(C(=O)c2ccco2)CC1	inactive	–
S=c1nc(-c2ccccc2)[nH]c2ccc(Br)cc12	inactive	–
